Assay results: ChEMBL document CHEMBL3797174, “Iodine catalyzed simple and efficient synthesis of antiproliferative 2-pyridones” (Bioorg Med Chem Lett, 2016)

Tests used:
MRC5 = experiment: Cytotoxicity against human MRC5 cells assessed as cell viability after 24 hrs by MTT assay; type: cell-based; details: MRC5, 24 h
How it was run: (§1)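 MTT reduction by viable cells; formazan dissolved in DMSO, absorbance read at 570 nm. […] Values expressed as IC50 (µM).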

HepG2 = experiment: Cytotoxicity against human HepG2 cells assessed as inhibition of cell proliferation after 24 hrs by MTT assay; type: functional, cell-based; details: HepG2, 24 h; how it was run: as §1
MCF7 [1] = experiment: Cytotoxicity against human MCF7 cells assessed as inhibition of cell proliferation after 24 hrs by MTT assay; type: functional, cell-based; details: MCF7, 24 h
[2] = Cytotoxicity against human SKOV3 cells assessed as inhibition of cell proliferation after 24 hrs by MTT assay; type: functional, cell-based; details: SK-OV-3, 24 h; how it was run: as §1
A549 = experiment: Cytotoxicity against human A549 cells assessed as inhibition of cell proliferation after 24 hrs by MTT assay; type: functional, cell-based; details: A549, 24 h; how it was run: as §1
MCF7 [3] = experiment: Induction of apoptosis in human MCF7 cells assessed as increase in caspase 9 activation at 8 to 12 uM using AFC-conjugated […] as substrate after 24 to 48 hrs by fluorescence analysis relative to control; type: functional
MCF7 [4] = experiment: Induction of apoptosis in human MCF7 cells assessed as increase in caspase 3 activation at 8 to 12 uM using AFC-conjugated […] as substrate after 24 to 48 hrs by fluorescence analysis relative to control; type: functional

SMILES	IC50 (MRC5) [µM]	IC50 (HepG2) [µM]	IC50 (MCF7 [1]) [µM]	IC50 [2] [µM]	IC50 (A549) [µM]	fold change (FC) (MCF7 [3])	fold change (FC) (MCF7 [4])
CCOC(=O)c1c(C)[nH]c(=O)c(C#N)c1-c1ccccc1Cl	229	34.1	25.4	> 100	25		
CCOC(=O)c1c(C)[nH]c(=O)c(C#N)c1-c1ccc(OC)cc1	192	51.5	36.1	> 100	25.1		
COc1cccc2c1C(=O)c1c(O)c3c(c(O)c1C2=O)C[C@@](O)(C(=O)CO)C[C@@H]3O[C@H]1C[C@H](N)[C@H](O)[C@H](C)O1 [DOXORUBICIN]	89.7	3.39		25	0.23		
CCOC(=O)c1c(C)[nH]c(=O)c(C#N)c1-c1ccc(C)cc1	438	11.9	8	> 100	15.8	2	2
CCOC(=O)c1c(C)[nH]c(=O)c(C#N)c1-c1ccccc1	220	38.5	22	> 100	> 100		
CCOC(=O)c1c(C)[nH]c(=O)c(C#N)c1-c1ccc(C#N)cc1	1220	20.2	9.32	> 100	> 100		
CCOC(=O)c1c(C)[nH]c(=O)c(C#N)c1-c1ccc2c(c1)OCO2	192	> 100	34	> 100	27.3		
CCOC(=O)c1c(C)[nH]c(=O)c(C#N)c1-c1ccc(F)cc1	149	18.6	22.9	> 100	15.4		
CCOC(=O)c1c(C)[nH]c(=O)c(C#N)c1-c1cccc2ccccc12	196	32.3	31.4	> 100	24		
CCOC(=O)c1c(C)[nH]c(=O)c(C#N)c1-c1cccs1	205	74	33.4	97.3	20.1		
CCOC(=O)c1c(C)[nH]c(=O)c(C#N)c1-c1cc(OC)c(OC)c(OC)c1	253	20.9	18.1	> 100	23.4		
CCOC(=O)c1c(C)[nH]c(=O)c(C#N)c1-c1ccc(Br)cc1	310	65.5	31.8	> 100	> 100		
CCOC(=O)c1c(C)[nH]c(=O)c(C#N)c1-c1ccco1	407	57.4	17.5	76	> 100		
CCOC(=O)c1c(C)[nH]c(=O)c(C#N)c1-c1ccc([N+](=O)[O-])cc1	2230	21.7	82	> 100	> 100		
